In ChEMBL document CHEMBL1914308, “N-fused imidazoles as novel anticancer agents that inhibit catalytic activity of topoisomerase IIα and induce apoptosis in G1/S phase” (J Med Chem, 2011):
Activity calls are given as the source filed them. The rule behind the calls is not given here.

Legend:
HEK293 [1] = experiment: Induction of cell cycle arrest in human HEK293 cells assessed as accumulation at G2/M phase at 25 uM after 48 hrs by propidium iodide staining-based FACS analysis (reference value: 7.5 +/- 1.0%); format: functional
HEK293 [2] = experiment: Anticlonogenic activity against human HEK293 cells after 48 hrs by crystal violet staining; format: functional; settings: HEK293, 48 h, read-out: LC50 (the source's name)
Procedure, shortened: (§1)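 HEK 293 and Vero cells were grown in DMEM with 10% FBS and 1% penicillin/streptomycin at 37 °C in 5% CO₂. At 60–70% confluence they were exposed for 48 h to a range of concentrations, diluted in DMEM from 100 mM DMSO stocks. Colony survival is expressed as %. Values are mean ± SD of three independent experiments; LC₅₀ is the concentration killing half the cells.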

HEK293 [3] = experiment: Induction of cell cycle arrest in human HEK293 cells assessed as accumulation at S phase at 15 uM after 48 hrs by propidium iodide staining-based FACS analysis (reference value: 16.91 +/- 1.0%); format: functional
MCF7 = experiment: Cytotoxicity against human MCF7 cells assessed as cell survival at 15 uM after 48 hrs by MTT assay; format: functional; settings: MCF7, 48 h, read-out: Activity
Procedure, shortened: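 MTT survival of MCF 7 breast cancer cells, with MCF 10A as normal comparator; 48 h exposure. MCF 7 in DMEM with 10% FBS; MCF 10A in DMEM/F-12 with 10% FBS plus hydrocortisone, cholera toxin, insulin, EGF and L-glutamine. Mean ± SD of three independent experiments.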

HEK293 [4] = experiment: Induction of apoptosis in human HEK293 cells assessed as increase in apoptotic nuclei at 25 uM after 48 hrs by DAPI staining-based fluorescence microscopic analysis; format: functional
Procedure, shortened: (§2)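 HEK 293 cells exposed 48 h to 0, 15, 25 or 35 μM, nuclei stained with DAPI and apoptotic nuclei counted by fluorescence imaging; three replicates.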

HEK293 [5] = experiment: Induction of cell cycle arrest in human HEK293 cells assessed as accumulation at S phase at 35 uM after 48 hrs by propidium iodide staining-based FACS analysis (reference value: 16.91 +/- 1.0%); format: functional
[6] = target: T1, DNA topoisomerase 2-alpha (Homo sapiens, UniProt P11388); experiment: Inhibition of topoisomerase 2 alpha-mediated DNA relaxation activity in human HEK293 cells assessed as increase in supercoiled DNA at 35 uM […] by agarose gel electrophoresis; format: cell-based
T1 sequence (P11388 whole entry): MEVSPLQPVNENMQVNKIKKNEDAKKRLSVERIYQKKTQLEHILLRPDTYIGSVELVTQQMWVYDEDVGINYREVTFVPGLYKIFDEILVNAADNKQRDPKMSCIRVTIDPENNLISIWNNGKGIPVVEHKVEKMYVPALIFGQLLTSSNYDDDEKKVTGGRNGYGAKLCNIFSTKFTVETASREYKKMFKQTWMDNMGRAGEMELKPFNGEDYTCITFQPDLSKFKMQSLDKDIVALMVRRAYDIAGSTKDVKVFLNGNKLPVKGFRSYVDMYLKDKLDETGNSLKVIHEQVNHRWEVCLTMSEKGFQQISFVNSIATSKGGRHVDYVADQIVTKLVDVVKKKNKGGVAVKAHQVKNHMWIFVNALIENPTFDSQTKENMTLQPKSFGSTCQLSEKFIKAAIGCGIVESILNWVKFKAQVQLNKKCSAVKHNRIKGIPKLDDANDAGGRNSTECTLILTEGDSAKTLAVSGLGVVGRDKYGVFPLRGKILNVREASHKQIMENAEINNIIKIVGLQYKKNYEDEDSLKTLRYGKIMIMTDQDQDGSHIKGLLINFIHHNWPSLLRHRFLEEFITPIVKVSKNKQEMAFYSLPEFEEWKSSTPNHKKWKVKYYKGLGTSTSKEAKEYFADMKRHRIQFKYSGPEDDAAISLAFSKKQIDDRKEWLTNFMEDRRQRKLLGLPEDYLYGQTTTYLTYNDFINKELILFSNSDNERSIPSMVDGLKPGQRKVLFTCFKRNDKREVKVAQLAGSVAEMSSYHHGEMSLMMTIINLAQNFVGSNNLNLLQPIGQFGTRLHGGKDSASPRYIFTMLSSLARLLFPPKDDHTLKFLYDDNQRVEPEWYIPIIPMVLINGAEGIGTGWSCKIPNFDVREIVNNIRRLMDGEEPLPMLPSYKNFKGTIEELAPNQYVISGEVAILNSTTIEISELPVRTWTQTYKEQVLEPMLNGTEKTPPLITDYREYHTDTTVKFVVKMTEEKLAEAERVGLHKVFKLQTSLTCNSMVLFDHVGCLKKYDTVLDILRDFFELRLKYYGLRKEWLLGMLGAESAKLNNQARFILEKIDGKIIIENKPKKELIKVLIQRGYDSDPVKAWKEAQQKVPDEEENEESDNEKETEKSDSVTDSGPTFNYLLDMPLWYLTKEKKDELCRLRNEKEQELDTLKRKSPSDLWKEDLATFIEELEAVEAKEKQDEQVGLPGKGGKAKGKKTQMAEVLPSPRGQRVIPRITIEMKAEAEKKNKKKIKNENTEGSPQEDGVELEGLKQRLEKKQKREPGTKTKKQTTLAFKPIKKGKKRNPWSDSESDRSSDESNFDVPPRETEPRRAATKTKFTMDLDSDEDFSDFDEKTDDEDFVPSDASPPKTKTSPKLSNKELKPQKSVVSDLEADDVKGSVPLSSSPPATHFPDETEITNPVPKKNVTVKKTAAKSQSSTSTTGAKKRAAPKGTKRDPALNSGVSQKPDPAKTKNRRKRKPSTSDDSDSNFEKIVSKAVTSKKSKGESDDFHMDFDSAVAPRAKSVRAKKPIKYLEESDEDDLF

HEK293 [7] = experiment: Induction of cell cycle arrest in human HEK293 cells assessed as accumulation at G1 phase at 35 uM after 48 hrs by propidium iodide staining-based FACS analysis (reference value: 61 +/- 0.9%); format: functional
[8] = target: T1, DNA topoisomerase 2-alpha; experiment: Inhibition of human topoisomerase 2 alpha-mediated decatenation of kDNA at 100 uM by agarose gel electrophoresis
Procedure, shortened: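 150 ng kDNA with 2–4 units purified human topo II and 100 μM compound in DMSO, buffer 0.5 M Tris-HCl pH 8, NaCl, MgCl2, DTT, BSA with ATP (stock buffer concentrations), 20 μL, 37 °C 30 min. Stopped with SDS, proteinase K 37 °C 15 min; 1% agarose in TAE with 0.5 μg/mL EtBr; bands quantified by densitometry; etoposide 100 μM as reference.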

HEK293 [9] = experiment: Induction of apoptosis in human HEK293 cells assessed as increase in apoptotic nuclei at 15 uM after 48 hrs by DAPI staining-based fluorescence microscopic analysis; format: functional; procedure, shortened: as §2
HEK293 [10] = experiment: Induction of cell cycle arrest in human HEK293 cells assessed as accumulation at S phase at 25 uM after 48 hrs by propidium iodide staining-based FACS analysis (reference value: 16.91 +/- 1.0%); format: functional
HEK293 [11] = experiment: Induction of cell cycle arrest in human HEK293 cells assessed as accumulation at G2/M phase at 35 uM after 48 hrs by propidium iodide staining-based FACS analysis (reference value: 7.5 +/- 1.0%); format: functional
HEK293 [12] = experiment: Antimigratory activity against human HEK293 cells at 25 uM after 24 hrs by wound healing assay; format: functional, cell-based
Procedure, shortened: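 Wound healing in HEK 293 monolayer: scratch made with sterile micro tip, cells then cultured with or without 25 μM compound; gap closure followed over time to 24 h. Best of three independent experiments shown.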

[13] = Cytotoxicity against human MCF10A cells assessed as cell survival at 100 uM after 48 hrs by MTT assay; format: cell-based, MCF-10A; settings: read-out: Survival
HEK293 [14] = experiment: Induction of apoptosis in human HEK293 cells assessed as increase in apoptotic nuclei at 35 uM after 48 hrs by DAPI staining-based fluorescence microscopic analysis; format: functional; procedure, shortened: as §2
[15] = target: T1, DNA topoisomerase 2-alpha; experiment: Inhibition of etoposide poisoning activity against human recombinant DNA topoisomerase 2alpha assessed as enhancement of in relaxation of supercoiled plasmid pBR322 DNA at 200 uM after 30 mins by agarose gel electrophoresis
HEK293 [16] = experiment: Induction of apoptosis in human HEK293 cells assessed as increase in PARP cleavage product at 15 to 25 uM after 48 hrs by Western blot analysis; format: functional, cell-based
Procedure, shortened: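 Whole-cell extracts from HEK 293 cells after 48 h at graded concentrations, Western blotted for caspase-3, Bax, Bcl-XL and PARP (cleaved 86 kDa fragment); β-actin as loading control.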

[17] = target: T1, DNA topoisomerase 2-alpha; experiment: Inhibition of human topoisomerase 2 alpha-mediated unwinding of supercoiled DNA assessed as DNA intercalation at 100 uM by agarose gel electrophoresis
Procedure, shortened: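 250 ng negatively supercoiled E. coli plasmid incubated 20 min at 37 °C with 1 μg/mL ethidium bromide (intercalator control), 100 μM etoposide or test compound; run on 1% agarose in TAE without EtBr, then post-stained with 0.5 μg/mL EtBr; mobility retardation scored.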

[18] = Anticlonogenic activity against african green monkey Vero after 48 hrs by crystal violet staining; format: ADME, cell-based; settings: chlorocebus sabaeus, Vero cells; read-out: LC50; procedure, shortened: as §1

CC(C)(C)Nc1c(-c2ccc(C(=O)O)cc2)nc2ccccn12
Activity (HEK293 [1]): 8.93%
CC50 (HEK293 [2]): 30 µM
Activity (HEK293 [3]): 13.92%
viability at 15 µM (MCF7): 50%
Activity (HEK293 [4]): 40%
Activity (HEK293 [5]): 10.07%
inhibition [6]: Active
Activity (HEK293 [7]): 21.52%
inhibition [8]: Active
Activity (HEK293 [9]): 20%
Activity (HEK293 [10]): 14.16%
Activity (HEK293 [11]): 5.56%
Activity (HEK293 [12]): Active
viability at 48 h, 100 µM [13]: 75%
Activity (HEK293 [14]): 80%
inhibition [15]: inactive
Activity (HEK293 [16]): Active
inhibition [17]: inactive
CC50 at 48 h [18]: 98 µM
